Assay results: ChEMBL document CHEMBL4028848, “Discovery of N-{4-[5-(4-Fluorophenyl)-3-methyl-2-methylsulfanyl-3H-imidazol-4-yl]-pyridin-2-yl}-acetamide (CBS-3595), a Dual p38α MAPK/PDE-4 Inhibitor with Activity against TNFα-Related Diseases” (J Med Chem, 2017)
Active and inactive are the calls of the source. No cut-off for these calls is given here.

Legend:
[1] = molecular target: T1, Mitogen-activated protein kinase 14 (Homo sapiens, UniProt Q16539); experiment: Inhibition of p38MAPK alpha (unknown origin) at 10 uM relative to control
[2] = molecular target: Casein kinase I isoform delta (Homo sapiens) (UniProt P48730); experiment: Inhibition of CK1delta (unknown origin) at 3 uM relative to control
[3] = molecular target: Adenosine receptor A1 (Homo sapiens) (UniProt P30542); experiment: Antagonist activity at adenosine A1 receptor (unknown origin) at 10 uM relative to control
[4] = molecular target: T1, Mitogen-activated protein kinase 14; experiment: Inhibition of p38alpha MAPK (unknown origin) by beta-galactosidase enzyme complementation assay
[5] = molecular target: Dual specificity mitogen-activated protein kinase kinase 4 (Homo sapiens) (UniProt P45985); experiment: Inhibition of MKK4 (unknown origin) at 10 uM relative to control
[6] = molecular target: Dual specificity mitogen-activated protein kinase kinase 6 (Homo sapiens) (UniProt P52564); experiment: Inhibition of MKK6 (unknown origin) assessed as decrease in p38alpha MAPK phosphorylation at 10 uM relative to control
[7] = molecular target: Dual specificity mitogen-activated protein kinase kinase 7 (Homo sapiens) (UniProt O14733); experiment: Inhibition of MKK7beta (unknown origin) at 10 uM relative to control
[8] = tested on: Rattus norvegicus; experiment: In vivo inhibition of P38 MAPKalpha in Sprague-Dawley rat assessed as decrease in LPS-stimulated TNFalpha level in serum at 1 mg/kg, po pretreated for 1 hr followed by LPS addition measured after 2 hrs relative to control; assay type: functional
Summary of the method: (§1)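 Sprague–Dawley rats (8/group) were dosed orally with vehicle or 1, 3 or 10 mg/kg. LPS 0.1 mg/kg i.v. was given 1 h after dosing. Blood was collected 2 h later and serum TNFα measured. Inhibition was calculated relative to the mean of vehicle-treated animals.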

[9] = Drug metabolism in cynomolgus monkey liver microsomes assessed as 4-(4-(4-fluorophenyl)-1-methyl-2-(methylsulfinyl)-1H-imidazol-5-yl)pyridin-2-amine formation at 10 to 100 uM; assay type: ADME, Macaca fascicularis, microsome
Summary of the method: (§2)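 Test compound incubated at 10, 30 and 100 μM with liver microsomes from rat, Cynomolgus monkey or human, and metabolites monitored.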

[10] = Drug metabolism in cynomolgus monkey liver microsomes assessed as N-(4-(4-(4-fluorophenyl)-1-methyl-2-(methylsulfinyl)-1H-imidazol-5-yl)pyridin-2-yl)acetamide formation at 10 to 100 uM; assay type: ADME, Macaca fascicularis, microsome; summary of the method: as §2
[11] = tested on: Rattus norvegicus; experiment: In vivo inhibition of P38 MAPKalpha in Sprague-Dawley rat assessed as decrease in LPS-stimulated TNFalpha level in serum at 10 mg/kg, po pretreated for 1 hr followed by LPS addition measured after 2 hrs relative to control; assay type: functional; summary of the method: as §1
[12] = tested on: Mus musculus; experiment: In vivo inhibition of P38 MAPKalpha in BALB/c mouse assessed as decrease in LPS/GalN-stimulated TNFalpha level in plasma at 3 mg/kg, po administered via gavage pretreated for 1 hr followed by LPS/GalN addition measured after 1.5 hrs relative to control; assay type: functional
Summary of the method: (§3)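 Male BALB/c mice, n = 6/group, given 3, 10 or 30 mg/kg orally by gavage 1 h before i.p. D-GalN (500 mg/kg) plus LPS (1.5 μg/kg). Blood was taken by cardiac puncture and plasma TNFα measured against a vehicle-only control.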

[13] = tested on: Mus musculus; experiment: In vivo inhibition of P38 MAPKalpha in BALB/c mouse assessed as decrease in LPS/GalN-stimulated TNFalpha level in plasma at 10 mg/kg, po administered via gavage pretreated for 1 hr followed by LPS/GalN addition measured after 1.5 hrs relative to control; assay type: functional; summary of the method: as §3
[14] = tested on: Mus musculus; experiment: Antiarthritic activity in human TNF transgenic mouse model assessed as reduction in synovitis at 20 to 50 mg/kg/day, po for 10 weeks; assay type: functional, organism-based
Summary of the method: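 Heterozygous human TNF transgenic mice (8 per group) were dosed orally for ten weeks with 20 or 50 mg/kg/day as a methylcellulose suspension, alongside vehicle and infliximab i.p. controls. Joint swelling and grip strength were scored weekly, and hind paws were examined histologically at the end.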

[15] = AUC (0 to infinity) in Beagle dog at 40 mg/kg, po by LC-MS/MS analysis; assay type: ADME, organism-based, Canis lupus familiaris; parameters: dose 40 mg/kg, time infinity, route oral; conditions: in vivo
Summary of the method: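 Toxicokinetics from a maximum-tolerated-dose study in four Beagle dogs given 40 mg/kg orally. Plasma levels of both parent and its predominant metabolite were monitored.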

[16] = AUC (0 to infinity) in female Sprague-Dawley rat at 30 mg/kg, po by LC-MS/MS analysis; assay type: ADME, organism-based; parameters: dose 30 mg/kg, time infinity, route oral; conditions: in vivo
Summary of the method: (§4)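 Rats of each sex received a single oral dose of 30 mg/kg. Plasma concentration–time profiles of parent were determined separately for females and males.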

[17] = AUC (0 to t) in male Sprague-Dawley rat at 30 mg/kg, po by LC-MS/MS analysis; assay type: ADME, organism-based; conditions: in vivo; summary of the method: as §4
[18] = Cmax in cynomolgus monkey at 20 mg/kg, po measured on day 1 and 27 post dose by LC-MS/MS analysis; assay type: ADME, organism-based, Macaca fascicularis; parameters: dose 20 mg/kg, route oral; conditions: in vivo
Summary of the method: (§5)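 Within a 4-week oral toxicity study, Cynomolgus monkeys received 6, 12 or 20 mg/kg daily. Blood was sampled from 0.5 to 24 h post dose on days 1 and 27. Tmax, Cmax, T1/2 and AUC0–24 came from individual profiles of parent and metabolite.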

[19] = AUC (0 to t) in cynomolgus monkey at 20 mg/kg, po measured on day 1 and 27 post dose by LC-MS/MS analysis; assay type: ADME, organism-based, Macaca fascicularis; conditions: in vivo; summary of the method: as §5
[20] = tested on: Cynomolgus monkey; experiment: Toxicity in cynomolgus monkey assessed as decrease in QT at 6 to 20 mg/kg, po; assay type: organism-based, Macaca fascicularis; conditions: in vivo
[21] = tested on: Cynomolgus monkey; experiment: Toxicity in cynomolgus monkey assessed as effect on mean blood preasure at 6 to 20 mg/kg, po; assay type: organism-based, Macaca fascicularis; conditions: in vivo
[22] = tested on: Rattus norvegicus; experiment: Toxicity in Sprague-Dawley rat assessed as increase in abdomen size at 150 mg/kg, po administered via gavage for daily 28 days followed by 2 weeks off without dosing; assay type: organism-based; conditions: in vivo
[23] = tested on: Rattus norvegicus; experiment: Toxicity in Sprague-Dawley rat assessed as increase in hunched posture at 150 mg/kg, po administered via gavage for daily 28 days followed by 2 weeks off without dosing; assay type: organism-based; conditions: in vivo
[24] = tested on: Cynomolgus monkey; experiment: Toxicity in cynomolgus monkey assessed as death at 6 to 20 mg/kg followed by after 1 week high dose treatment of 25 mg/kg at 1 week post first dose for 28 days followed by 2 weeks off without dosing; assay type: organism-based, Macaca fascicularis; conditions: in vivo
Summary of the method: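 Cynomolgus monkeys, 32 in total, 3–5 per group. Dosed for 28 days with vehicle or 6, 12 or 20 mg/kg; the high dose was raised to 25 mg/kg/day after 1 week. Two males and two females from the control and high-dose groups were followed through a further 2-week treatment-free period. Deaths and clinical signs recorded.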

[25] = tested on: Salmonella typhimurium; experiment: Genotoxicity in Salmonella typhimurium in presence of S9 fraction by Ames test; assay type: toxicity; conditions: salmonella enterica subsp. enterica serovar typhimurium
Summary of the method: (§6)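 Bacterial reverse mutation (Ames) test in S. typhimurium and E. coli strains, run with and without S9 mix.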

[26] = tested on: Escherichia coli; experiment: Genotoxicity in Escherichia coli in absence of S9 fraction by Ames test; assay type: toxicity; summary of the method: as §6
[27] = Drug uptake in LPS-stimulated female Lewis rat serum at 10 mg/kg, po pretreated for 5 hrs followed by LPS addition measured after 1.5 hrs post dose; assay type: ADME, organism-based; conditions: read-out: Drug uptake
Summary of the method: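 Female Lewis rats, n = 8/group, dosed orally at 10 mg/kg at 1, 3 or 5 h before LPS challenge. Serum aliquots taken 1.5 h after LPS were used to measure drug concentration.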

[28] = Toxicity in Sprague-Dawley rat administered via oral gavage measured for 14 days; conditions: in vivo

T1 sequence (Q16539 whole entry, canonical isoform): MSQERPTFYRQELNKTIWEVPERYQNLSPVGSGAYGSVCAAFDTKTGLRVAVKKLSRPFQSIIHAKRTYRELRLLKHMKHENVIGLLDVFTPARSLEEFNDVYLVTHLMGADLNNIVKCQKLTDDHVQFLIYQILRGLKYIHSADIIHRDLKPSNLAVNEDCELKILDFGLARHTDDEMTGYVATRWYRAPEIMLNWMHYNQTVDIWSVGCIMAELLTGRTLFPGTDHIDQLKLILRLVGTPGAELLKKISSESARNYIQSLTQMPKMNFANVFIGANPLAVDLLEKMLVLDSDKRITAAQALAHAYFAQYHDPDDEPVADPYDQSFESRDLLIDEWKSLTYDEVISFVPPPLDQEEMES
Sequence of Adenosine receptor A1 (Homo sapiens) (P30542 whole entry): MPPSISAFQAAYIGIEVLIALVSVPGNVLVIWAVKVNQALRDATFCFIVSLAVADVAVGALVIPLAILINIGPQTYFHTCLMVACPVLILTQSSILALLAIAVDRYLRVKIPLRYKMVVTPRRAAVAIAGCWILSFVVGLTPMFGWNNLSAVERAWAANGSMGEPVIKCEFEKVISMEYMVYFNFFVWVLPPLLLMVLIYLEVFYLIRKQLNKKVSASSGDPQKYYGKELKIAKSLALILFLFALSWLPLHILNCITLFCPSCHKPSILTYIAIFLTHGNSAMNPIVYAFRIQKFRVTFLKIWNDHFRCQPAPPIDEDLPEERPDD
Sequence of Dual specificity mitogen-activated protein kinase kinase 4 (Homo sapiens) (P45985 whole entry): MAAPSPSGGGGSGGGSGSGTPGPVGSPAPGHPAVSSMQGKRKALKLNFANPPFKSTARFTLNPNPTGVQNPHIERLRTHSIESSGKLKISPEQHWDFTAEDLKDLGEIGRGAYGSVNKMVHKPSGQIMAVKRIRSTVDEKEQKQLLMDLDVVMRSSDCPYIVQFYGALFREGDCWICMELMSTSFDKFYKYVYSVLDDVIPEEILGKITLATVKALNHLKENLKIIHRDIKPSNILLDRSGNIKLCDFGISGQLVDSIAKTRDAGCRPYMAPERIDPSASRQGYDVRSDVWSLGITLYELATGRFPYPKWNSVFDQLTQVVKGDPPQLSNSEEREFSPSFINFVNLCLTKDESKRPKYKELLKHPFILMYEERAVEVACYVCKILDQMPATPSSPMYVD
Sequence of Dual specificity mitogen-activated protein kinase kinase 7 (Homo sapiens) (O14733 whole entry): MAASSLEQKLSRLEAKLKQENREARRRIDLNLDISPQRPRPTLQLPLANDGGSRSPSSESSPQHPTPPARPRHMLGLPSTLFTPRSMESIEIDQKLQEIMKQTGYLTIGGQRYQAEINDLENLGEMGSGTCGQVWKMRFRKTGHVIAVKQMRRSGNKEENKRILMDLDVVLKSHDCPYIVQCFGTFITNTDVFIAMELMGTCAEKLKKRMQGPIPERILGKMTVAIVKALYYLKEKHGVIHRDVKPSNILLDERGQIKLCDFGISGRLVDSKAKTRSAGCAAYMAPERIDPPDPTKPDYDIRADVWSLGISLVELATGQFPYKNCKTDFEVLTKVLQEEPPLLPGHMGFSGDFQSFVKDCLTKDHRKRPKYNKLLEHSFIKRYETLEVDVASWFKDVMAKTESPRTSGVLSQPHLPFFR
Sequence of Casein kinase I isoform delta (Homo sapiens) (P48730 whole entry, looked up, canonical isoform): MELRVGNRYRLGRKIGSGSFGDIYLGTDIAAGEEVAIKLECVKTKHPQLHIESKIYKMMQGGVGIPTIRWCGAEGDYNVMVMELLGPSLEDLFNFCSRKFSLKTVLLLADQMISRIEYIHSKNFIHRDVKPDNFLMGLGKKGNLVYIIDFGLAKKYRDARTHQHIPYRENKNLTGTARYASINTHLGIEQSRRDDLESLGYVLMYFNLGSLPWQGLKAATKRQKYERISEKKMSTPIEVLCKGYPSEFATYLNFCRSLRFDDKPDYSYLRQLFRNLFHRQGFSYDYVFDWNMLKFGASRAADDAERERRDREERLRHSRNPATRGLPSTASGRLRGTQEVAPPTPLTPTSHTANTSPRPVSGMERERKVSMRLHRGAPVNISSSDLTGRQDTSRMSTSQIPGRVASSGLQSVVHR
Sequence of Dual specificity mitogen-activated protein kinase kinase 6 (Homo sapiens) (P52564 whole entry): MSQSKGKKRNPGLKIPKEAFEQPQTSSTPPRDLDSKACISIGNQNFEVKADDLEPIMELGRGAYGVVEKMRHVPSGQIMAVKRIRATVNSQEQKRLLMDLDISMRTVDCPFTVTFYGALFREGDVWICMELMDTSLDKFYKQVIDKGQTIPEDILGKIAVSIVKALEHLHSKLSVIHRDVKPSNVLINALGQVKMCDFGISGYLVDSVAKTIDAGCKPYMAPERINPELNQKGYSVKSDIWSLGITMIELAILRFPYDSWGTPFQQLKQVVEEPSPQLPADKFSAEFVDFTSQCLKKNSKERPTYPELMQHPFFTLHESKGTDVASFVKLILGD

In the case of Cn1c([S+](C)[O-])nc(-c2ccc(F)cc2)c1-c1ccnc(N)c1 (stereo not drawn), the inhibition [1] is reported as “inactive” and the inhibition [2] is reported as 88%.
Compound CC(=O)Nc1cc(-c2c(-c3ccc(F)cc3)nc([S+](C)[O-])n2C)ccn1 (stereo not drawn) has an inhibition [3] of 58%, an IC50 [4] of 500 nM and an inhibition [5] of 37%. For the same compound, the inhibition [6] was 62%, the inhibition [7] was 101% and the inhibition in vivo at 1 mg/kg [8] was 43%. The Drug metabolism [9] was “Metabolite_Detected”, the Drug metabolism [10] was “Metabolite_Detected” and the inhibition in vivo at 10 mg/kg [11] was 96%. The inhibition in vivo at 3 mg/kg [12] was 82%, the inhibition in vivo at 10 mg/kg [13] was 84% and the Activity [14] was “Active”. It also gave an AUC(0-inf) [15] of 120 µM·h, an AUC(0-inf) [16] of 40.9 µM·h and an AUC(0-t) [17] of 29.8 µM·h. The Cmax [18] was 8.4 µM, the AUC(0-t) [19] was 79.6 µM·h and the Activity [20] was “Toxic”. The Activity [21] was “Non-Toxic”, the Activity [22] was “Toxic” and the Activity [23] was “Toxic”. For the same compound, the Activity [24] was “Non-Toxic”, the Activity [25] was “Non-Toxic” and the Activity [26] was “Non-Toxic”. The concentration at 1.5 h [27] was 871 ng/mL and the MTD at 336 h [28] was 150 mg/kg.
